# Key:
# insulin hexamer = insulin hexamer (Homo sapiens, UniProt P01308); assay: ESI-MS analysis of insulin oligomer states in insulin/C-peptide mixtures
# [1] = biological target: insulin-insulin interactions (chip-bound insulin) (Homo sapiens, UniProt P01308); format: binding; details: peptide mixed with insulin analyte
# Method in brief: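 Biacore SPR with insulin immobilized either C-terminally (surface thiol coupling, up to 5000 RU) or N-terminally (amine coupling, up to 1000 RU). Test peptide was premixed with insulin analyte at 1, 5, 10 and 20 µM and flowed at 20 µl/min. Running buffer was 10 mM Na citrate pH 5 with 100 mM NaCl and 0.005% SP20. Curves are averages of three runs after blank subtraction.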
# chip-bound C-peptide = biological target: T1, chip-bound C-peptide (Homo sapiens, UniProt P01308); assay: SPR binding of C-peptide in solution to chip-bound C-peptide
# T1 sequence (P01308 57-87 limits assumed): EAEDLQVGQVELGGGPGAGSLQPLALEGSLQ
# Method in brief: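 Peptide was immobilised on the sensor chip by surface thiol coupling via the C-terminus (up to 5000 RU) or amine coupling via the N-terminus (up to 1000 RU). The same peptide was run as analyte at 20 µl/min, diluted from a 600 µM stock in H2O/HCl pH 5. Running buffers spanned pH 3–7 (citrate, bis-Tris or Tris/HCl, 10 mM) with 100 mM NaCl and 0.005% SP20.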
# Sequence of insulin hexamer (P01308 25-54 limits assumed): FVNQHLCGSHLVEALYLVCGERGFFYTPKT
# Sequence of insulin hexamer (P01308 90-110 limits assumed): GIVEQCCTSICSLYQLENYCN
# Sequence of insulin-insulin interactions (chip-bound insulin) (P01308 25-54 limits assumed): as the sequence (P01308 25-54 limits assumed) above
substance,measurement,setting,value
C-peptide,effects on insulin in ESI-MS compared with scrambled C-peptide,insulin hexamer; at low peptide concentrations,slightly more effects on insulin than scrambled C-peptide
same,insulin hexamer signals in ESI mass spectra,"insulin hexamer; nano-ESI-MS, pH 5, insulin 30 µM and C-peptide 30 µM (1:1)",markedly decreased from their level in insulin solutions to an absence in insulin-C-peptide mixtures
same,effect on rate of dissociation in insulin-insulin SPR,[1],slightly reduce the rate of dissociation
same,binding of C-peptide in solution to chip-bound C-peptide,chip-bound C-peptide,no evidence for such binding

# Reference: PMC2773842 (Cellular and Molecular Life Sciences: CMLS, 2006)
